Data: ChEMBL document CHEMBL4351006, “A new exploration towards aminothiazolquinolone oximes as potentially multi-targeting antibacterial agents: Design, synthesis and evaluation acting on microbes, DNA, HSA and topoisomerase IV” (Eur J Med Chem, 2019)
Values after ≈ are worked out from the molar mass of the structure shown.

How the values were obtained:
Candida parapsilosis = assay: Antifungal activity against Candida parapsilosis ATCC 22019 assessed as reduction in fungal cell viability incubated for 24 hrs by two fold serial dilution method; settings: Lodderomyces parapsilosis, ATCC 22019, 24 h
Klebsiella pneumoniae = assay: Antibacterial activity against Klebsiella pneumoniae assessed as reduction in bacterial cell viability incubated for 24 hrs by two fold serial dilution method; format: functional
How it was run: (§1)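 Broth two-fold serial dilution run to CLSI guidelines. Chloromycin, norfloxacin and fluconazole served as reference drugs.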

Staphylococcus aureus [1] = assay: Antibacterial activity against Staphylococcus aureus ATCC 25923 assessed as reduction in bacterial cell viability incubated for 24 hrs by two fold serial dilution method; format: functional; settings: ATCC 25923, 24 h
How it was run: as §1

Pseudomonas aeruginosa [2] = assay: Antibacterial activity against Pseudomonas aeruginosa ATCC 27853 assessed as reduction in bacterial cell viability incubated for 24 hrs by two fold serial dilution method; format: functional; settings: ATCC 27853, 24 h
How it was run: as §1

Candida tropicalis = assay: Antifungal activity against Candida tropicalis assessed as reduction in fungal cell viability incubated for 24 hrs by two fold serial dilution method; format: functional
How it was run: as §1

Staphylococcus aureus [3] = assay: Antibacterial activity against Staphylococcus aureus ATCC 29213 assessed as reduction in bacterial cell viability incubated for 24 hrs by two fold serial dilution method; format: functional; settings: ATCC 29213, 24 h
How it was run: as §1

Escherichia coli [4] = assay: Antibacterial activity against Escherichia coli assessed as reduction in bacterial cell viability incubated for 24 hrs by two fold serial dilution method; format: functional
How it was run: as §1

Escherichia coli [5] = assay: Antibacterial activity against Escherichia coli ATCC 25922 assessed as reduction in bacterial cell viability incubated for 24 hrs by two fold serial dilution method; format: functional; settings: ATCC 25922, 24 h
How it was run: as §1

Candida albicans [6] = assay: Antifungal activity against Candida albicans ATCC 90023 assessed as reduction in fungal cell viability incubated for 24 hrs by two fold serial dilution method; format: functional; settings: ATCC 90023, 24 h
How it was run: as §1

Pseudomonas aeruginosa [7] = assay: Antibacterial activity against Pseudomonas aeruginosa assessed as reduction in bacterial cell viability incubated for 24 hrs by two fold serial dilution method; format: functional
How it was run: as §1

Staphylococcus aureus [8] = assay: Antibacterial activity against methicillin resistant Staphylococcus aureus N315 assessed as reduction in bacterial cell viability incubated for 24 hrs by two fold serial dilution method; format: functional; settings: N315, 24 h
How it was run: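 MIC by two-fold serial dilution following CLSI, with chloromycin and norfloxacin as reference drugs.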

Acinetobacter baumannii = assay: Antibacterial activity against Acinetobacter baumannii assessed as reduction in bacterial cell viability incubated for 24 hrs by two fold serial dilution method; format: functional
How it was run: as §1

Staphylococcus aureus [9] = assay: Antibacterial activity against Staphylococcus aureus assessed as reduction in bacterial cell viability incubated for 24 hrs by two fold serial dilution method; format: functional
How it was run: as §1

Candida albicans [10] = assay: Antifungal activity against Candida albicans assessed as reduction in fungal cell viability incubated for 24 hrs by two fold serial dilution method; format: functional
How it was run: as §1

Enterococcus faecalis = assay: Antibacterial activity against Enterococcus faecalis assessed as reduction in bacterial cell viability incubated for 24 hrs by two fold serial dilution method; format: functional
How it was run: as §1

Aspergillus fumigatus = assay: Antifungal activity against Aspergillus fumigatus assessed as reduction in fungal cell viability incubated for 24 hrs by two fold serial dilution method; format: functional
How it was run: as §1

| Compound | MIC (Candida parapsilosis) [µM] | MIC (Klebsiella pneumoniae) [µM] | MIC (Staphylococcus aureus [1]) [µM] | MIC (Pseudomonas aeruginosa [2]) [µM] | MIC (Candida tropicalis) [µM] | MIC (Staphylococcus aureus [3]) [µM] | MIC (Escherichia coli [4]) [µM] | MIC (Escherichia coli [5]) [µM] | MIC (Candida albicans [6]) [µM] | MIC (Pseudomonas aeruginosa [7]) [µM] | MIC (Staphylococcus aureus [8]) [µM] | MIC (Acinetobacter baumannii) [µM] | MIC (Staphylococcus aureus [9]) [µM] | MIC (Candida albicans [10]) [µM] | MIC (Enterococcus faecalis) [µM] | MIC (Aspergillus fumigatus) [µM] |
| --- | --- | --- | --- | --- | --- | --- | --- | --- | --- | --- | --- | --- | --- | --- | --- | --- |
| CCn1cc(-c2csc(N)n2)c(=O)c2cc(F)c(N3CCN(C/C(C)=N/O)CC3)cc21 | 72 (≈ 32 µg/mL) | 72 (≈ 32 µg/mL) | 36 (≈ 16 µg/mL) | 144 (≈ 64 µg/mL) | 288 (≈ 128 µg/mL) | 144 (≈ 64 µg/mL) | 288 (≈ 128 µg/mL) | 72 (≈ 32 µg/mL) | 72 (≈ 32 µg/mL) | 288 (≈ 128 µg/mL) | 72 (≈ 32 µg/mL) | 288 (≈ 128 µg/mL) | 72 (≈ 32 µg/mL) | 72 (≈ 32 µg/mL) | 288 (≈ 128 µg/mL) | 288 (≈ 128 µg/mL) |
| CCn1cc(-c2csc(N)n2)c(=O)c2cc(F)c(N3CCN(CC(C)=O)CC3)cc21 | 288 (≈ 124 µg/mL) | 72 (≈ 30.9 µg/mL) | 288 (≈ 124 µg/mL) | 36 (≈ 15.5 µg/mL) | 288 (≈ 124 µg/mL) | 575 (≈ 247 µg/mL) | 1150 (≈ 494 µg/mL) | 288 (≈ 124 µg/mL) | 144 (≈ 61.9 µg/mL) | 288 (≈ 124 µg/mL) | 72 (≈ 30.9 µg/mL) | 288 (≈ 124 µg/mL) | 144 (≈ 61.9 µg/mL) | 575 (≈ 247 µg/mL) | 288 (≈ 124 µg/mL) | 575 (≈ 247 µg/mL) |
| CCn1cc(-c2csc(N)n2)c(=O)c2cc(F)c(N3CCN(C/C(=N/OC)c4ccc(Cl)cc4Cl)CC3)cc21 | 217 (≈ 128 µg/mL) | 217 (≈ 128 µg/mL) | 54 (≈ 31.8 µg/mL) | 217 (≈ 128 µg/mL) | 54 (≈ 31.8 µg/mL) | 217 (≈ 128 µg/mL) | 109 (≈ 64.3 µg/mL) | 869 (≈ 512 µg/mL) | 217 (≈ 128 µg/mL) | 217 (≈ 128 µg/mL) | 434 (≈ 256 µg/mL) | 54 (≈ 31.8 µg/mL) | 217 (≈ 128 µg/mL) | 434 (≈ 256 µg/mL) | 434 (≈ 256 µg/mL) | 434 (≈ 256 µg/mL) |
| CCn1cc(-c2csc(N)n2)c(=O)c2cc(N3CCN(C/C(=N/OC)c4ccc(F)cc4)CC3)c(Cl)cc21 | 58 (≈ 32.2 µg/mL) | 231 (≈ 128 µg/mL) | 58 (≈ 32.2 µg/mL) | 58 (≈ 32.2 µg/mL) | 58 (≈ 32.2 µg/mL) | 58 (≈ 32.2 µg/mL) | 14 (≈ 7.77 µg/mL) | 58 (≈ 32.2 µg/mL) | 58 (≈ 32.2 µg/mL) | 461 (≈ 256 µg/mL) | 14 (≈ 7.77 µg/mL) | 115 (≈ 63.8 µg/mL) | 29 (≈ 16.1 µg/mL) | 231 (≈ 128 µg/mL) | 58 (≈ 32.2 µg/mL) | 29 (≈ 16.1 µg/mL) |
